Bioassay records: PubChem, Broad Institute
PGC1a acetyl inh – PGC1a acetylation modulation, inhibitor mode | U2OS PGC1a acetylation, AlphaScreen anti-acetyl-lysine; with virally co-expressed GCN5 acetyltransferase | inhibition, % at 15.6 µM | hit rate 0.17% among 350,000 | AID 651687;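 active = every replicate shows inhibition of at least 40%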;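 also: 0% = neutral control wells and 100% = positive control wells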
ERAP1 inh – inhibitors of human ERAP1 aminopeptidase; hit rate 0.15% among 340,000; Q9NZ08; recombinant ERAP1, Leu-AMC fluorescence, 60 min; AID 652197; inhibition, % at 10.7 µM;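 active = mean replicate inhibition of at least 30%, or all replicates individually reaching that 30% level; inactive = mean below 30% and not every replicate reaching it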;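 also: 0% = neutral control wells and 100% = L-leucinethiol positive control wells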
Casp6 inh – blocks human caspase-6 cleavage activity. P55212. purified caspase-6, Z-VEID-R110 cleavage fluorescence. inhibition, % at 12.5 µM. hit rate 0.53% among 350,000. AID 686996;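 active = mean inhibition across replicates at least about 35%, with every replicate also reaching that limit, limit read from the data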;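 also: 0% = median of neutral control wells and 100% = no fluorescence left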
Target sequence (P55212 24-179 limits assumed): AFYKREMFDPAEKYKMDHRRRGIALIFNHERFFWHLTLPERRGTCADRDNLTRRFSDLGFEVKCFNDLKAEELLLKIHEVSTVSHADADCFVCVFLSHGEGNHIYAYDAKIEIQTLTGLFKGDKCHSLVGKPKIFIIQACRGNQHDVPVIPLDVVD
Target sequence (P55212 194-293 limits assumed): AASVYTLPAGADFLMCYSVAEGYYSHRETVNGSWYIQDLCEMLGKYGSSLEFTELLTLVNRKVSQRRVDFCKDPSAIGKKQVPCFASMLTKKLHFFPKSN
Ecoli rRNA inh – inhibitors of bacterial rRNA selective over humanized ribosomes; E. coli WT GFP vs humanized-ribosome RFP mutants, fluorescence, 24 h; hits give low values; DMSO median 0, no signal -100; GFP signal change (wild-type ribosome), % (no concentration beside the values); hit rate 1.6% among 350,000; AID 720706;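 active = significant combined selectivity score with lowered wild-type GFP, culture density cut under 30%, mutant RFP and density less affected; inactive = any of these conditions unmet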
S100A4 MyoIIA – inhibitors of human S100A4 binding to myosin IIA peptide | P26447 | S100A4/TAMRA-MyoIIA peptide fluorescence polarization | inhibition, % at 10.7 µM | hit rate 0.14% among 360,000;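 active = mean inhibition of at least 70% across replicates, with every replicate also reaching that level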
Target sequence (P26447 whole entry, looked up): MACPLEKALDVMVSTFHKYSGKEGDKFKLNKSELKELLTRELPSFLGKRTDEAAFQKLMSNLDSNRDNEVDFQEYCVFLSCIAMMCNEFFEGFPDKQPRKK
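Material: human S100A4 monomer with TAMRA-labelled myosin IIA peptide; buffer or medium: HEPES pH 7.2 with CaCl2, KCl, NaCl, DTT, Triton; compound dosing: one concentration per compound; schedule: 5 min incubation before reading; benchmarks: neutral control DMSO, positive control TFP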
ARNT-TACC3 inh – disruptors of human ARNT/TACC3 interaction | AlphaScreen His-ARNT PAS-B/GST-TACC3 binding, luminescence; TACC3 fragment carries E629A point mutation | hit rate 0.66% among 390,000 | inhibition, % at 9.99 µM | Q9Y6A5;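 active = mean inhibition of replicates at least 50% and at least half of replicates each reaching 50%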;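 also: 0% = complete ARNT plus TACC3 wells and 100% = ARNT alone without TACC3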
Starred values were filed as active, the others as inactive; nt = not tested or not shown; ! = not active in a repeat. In the library only some 2.4% were active in any assay of this set; here they are far more common.

SMILES	PGC1a acetyl inh	ERAP1 inh	Casp6 inh	Ecoli rRNA inh	S100A4 MyoIIA	ARNT-TACC3 inh
O=C(O)C[C@@H]1C[C@H]2c3cc(NC(=O)C4CCC4)ccc3O[C@H]2[C@H](CO)O1	2	2	0	-1	4	-4
Cc1ccc(Nc2c(-c3ccc(N4CCOCC4)cc3)nc3ncccn23)c(C)c1	0	5	-1	-1	-2	0
CNS(=O)(=O)c1cc(NC(=O)c2cnc(SC)n2-c2ccccc2)ccc1C	nt	-4	5	-21*	2	-10
COc1ccc2cc3c(N)nn(C(=O)Cc4c[nH]c5ccccc45)c3nc2c1	nt	-2	12	-33*	-21	8
Cc1sc2nc(-c3ccccn3)[nH]c(=O)c2c1-c1ccccc1	nt	17	9	-63	-3	79*
N=C1S/C(=C\c2ccco2)C(=O)N1c1nccs1	1	-3	37*	-9	2	6
Cc1ccc(S(=O)(=O)N(C)C[C@@H]2OCCCC[C@@H](C)Oc3ccc(NC(=O)Nc4ccc(F)cc4)cc3C(=O)N([C@@H](C)CO)C[C@@H]2C)cc1	5	2	1	2	-6	0
O=S(=O)(Cc1ccccc1)NCC[C@H]1CC[C@H](NS(=O)(=O)c2ccc(F)cc2)[C@@H](CO)O1	0	0	2	-3	-10	-9
COc1ccc(-c2cnc3c(c2)C(=O)N([C@@H](C)CO)C[C@@H](C)[C@H](CN(C)Cc2cccnc2)O3)cc1	-4	0	1	2	2	-4
COc1ccc(-c2cnc3c(c2)C(=O)N([C@H](C)CO)C[C@H](C)[C@@H](CN(C)C(=O)C2CC2)O3)cc1	111*	nt	nt	2	nt	nt
O=C(NC1CCCC1)N1CCCCN2[C@@H](CO)[C@@H](c3ccc(/C=C/c4ccccc4)cc3)[C@@H]2C1	-3	3	2	-58	-10	16
COCCCNC(=O)/C(C#N)=C1\N=C(NC(=O)c2cccs2)c2ccccc21	-5	54*	-1	-5	1	-3
O=C(/C=C\Nc1ccc(S(=O)(=O)Nc2ncccn2)cc1)c1cccc2ccccc12	nt	4	4	-20*	-6	5
C/C(CC(=O)Nc1cc(C)ccn1)=N\NC(=O)c1cccc(C)c1	nt	5	2	14	0	26
CN(CC(=O)Nc1ccc(Cl)cc1)CC(=O)Nc1cc(Cl)ccc1C#N	-9	-2	1	-38*	-12	3
CCN1[C@@H]2Cn3c(ccc(-c4cccc(F)c4)c3=O)[C@H]1[C@@H](C(=O)NCCCN(C)C)[C@@H]2CO	nt	2	-2	4	3	-6
CC(C)NC(=S)N/N=C/c1cc(Br)ccc1O	nt	nt	nt	nt	nt	53*
C[C@H]1CN([C@@H](C)CO)C(=O)c2cc(-c3cccc(C#N)c3)cnc2O[C@@H]1CN(C)Cc1ccc(F)cc1	-11	-2	-1	-1	-26	-8
O=C(COc1ccc(Cl)cc1)Nc1ncc([N+](=O)[O-])s1	4	-2	-1	-24*	-3	-1
O=[N+]([O-])c1ccccc1CN1CCN(Cc2ccccn2)CC1	2	3	-1	20	10	-3
O=C(O)c1cccc(-n2cccc2/C=C2/SC(=O)N(CC(=O)N3CCCC3)C2=O)c1	19	11	40*	-5	-5	3
COc1ccc(NC(=O)N(C)C[C@@H]2Oc3ccc(NC(=O)CCCN(C)C)cc3C(=O)N([C@H](C)CO)C[C@H]2C)cc1	2	-2	-6	0	-10	-13
Cc1nc(N/N=C/c2ccc(O)cc2O)cc(N2CCOCC2)n1	12	-1	-2	-37*	0	65*
COc1ccc2nc(N3CCCC(C(=O)NCCCN4CCN(C)CC4)C3)sc2c1 (stereo unspecified)	70*	nt	nt	nt	nt	4
COc1ccc(-n2nc3c(c2NC(=O)c2ccccc2)CS(=O)(=O)C3)cc1	1	-8	1	nt	14	nt
SMILES	PGC1a acetyl inh	ERAP1 inh	Casp6 inh	Ecoli rRNA inh	S100A4 MyoIIA	ARNT-TACC3 inh
CC(C)C(=O)NC(c1cccs1)c1cc([N+](=O)[O-])c2cccnc2c1O (stereo unspecified)	nt	nt	nt	nt	nt	60*
CCC(=O)N1CCN(c2ccnc3cc(Cl)ccc23)CC1	nt	-2	0	-8	3	-7
CCC(C)N(C(=O)COC(=O)c1nc2nc(C)cc(C)n2n1)C1CCS(=O)(=O)C1 (stereo unspecified)	nt	88*	1	12	-12	nt
O=C(NC(=S)Nc1nc(-c2cccc([N+](=O)[O-])c2)cs1)c1ccccc1Cl	-13	-1	0	-19*	-13	2
Cc1ccc(C)c(Nc2cc(C(=O)NCc3cccnc3)c3ccccc3n2)c1	-1	1	-1	-26*	-4	1
O=C(O)c1ccc(CN2C(=O)c3cccc4c([N+](=O)[O-])ccc(c34)C2=O)cc1	-54	-2	2	41	2	2
NS(=O)(=O)c1ccc(CCNC(=O)CCS(=O)(=O)c2ccc(Br)cc2)cc1	10	0	79*	1	-11	-9
CCN(CC)S(=O)(=O)c1ccc(/C=C/C(=O)Nc2cccc(F)c2)cc1	nt	-1	5	-17*	0	-2
Cc1cccc(N2C(=O)C(Cl)=C(N3CCOCC3)C2=O)c1	81*	-2	9	0	-3	0
COc1ccc2c3c([nH]c2c1)[C@@H](CO)N(C)CC31CCN(S(=O)(=O)c2cccc(F)c2)CC1	-4	-2	nt	1	2	nt
Cc1noc(C)c1S(=O)(=O)Nc1ccc2c(c1)C(=O)N([C@@H](C)CO)C[C@@H](C)[C@@H](CN(C)CC1CCCCC1)OCCCC[C@@H](C)O2	85*	1	-3	1	17	-1
Cc1ccc(NC(=O)c2ccc(Br)o2)cc1S(=O)(=O)N(C)C	1	-3	-1	-21*	-1	-4
O=C1C=C(NCc2ccccc2)c2ccccc2C1=O	-6	-3	80*	-11	10	25
C[C@@H]1CN([C@H](C)CO)C(=O)Cc2cc(NC(=O)C3CC3)ccc2O[C@H]1CN(C)CC1CC1	nt	1	1	4	-16	-5
CCC(=O)OCCNc1cc(Sc2nc3ccccc3s2)c2nonc2c1[N+](=O)[O-]	19	nt	nt	nt	nt	9
CSC1=NC(C)(C)C=C(/C=C/c2ccc(Cl)cc2Cl)N1	-8	4	2	3	6	-1
Cn1c(-c2ccc3c(c2)OCO3)cnc1N	-2	nt	nt	nt	nt	54*
